Bioassay records deposited in PubChem BioAssay by several laboratories.
Apaf-1 inh = blocks human Apaf-1 apoptosome activity; hit rate 0.71% among 330,000; O14727; reconstituted apoptosome caspase-3 activity, DEVD-Rh110 fluorescence; inhibition, % at 20 µM; active = inhibition of at least 40% at 20 µM
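Material: reconstituted apoptosome with Apaf-1, cytochrome c, caspase-9, procaspase-3, dATP / Buffer or medium: pH 7.5 Hepes buffer with CHAPS, BSA, DTT / Also added: cytochrome c with DEVD-Rh110 / Schedule: compound with Apaf-1, dATP, procaspase-3 30 min, then 50 min reaction, room temperature / Technique: rhodamine 110 fluorescence at Ex 480/Em 540 nm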
pPAFAH FP inh = inhibitors of human plasma PAF acetylhydrolase (pPAFAH); AID 463082; inhibition, % at 3.39 µM; hit rate 1.5% among 330,000; Q13093; recombinant pPAFAH, FP-rhodamine probe fluorescence polarization;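 active = inhibition above the mean inhibition across the screen plus 3 SD, cut at about 25% in these data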;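 note: inhibitors block binding of the rhodamine activity-based probe so polarization drops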
PAFAH2 FP inh = inhibitors of human PAFAH2. recombinant PAFAH2, FP-rhodamine activity probe, fluorescence polarization. hit rate 0.99% among 340,000. inhibition, % at 3.39 µM;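 active = inhibition above the mean over all tested compounds plus 3 SD, cut at about 30% in these data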;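 note: inhibitors block probe labeling of enzyme so polarization drops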
PREPL inh = inhibitors of human prolyl oligopeptidase-like enzyme PREPL; Q4J6C6; recombinant PREPL, fluorescence polarization activity-based probe; inhibition, % at 5.96 µM; hit rate 0.68% among 320,000; AID 2751; in the data active = inhibition above about 43%
PAFAH1B3 FP inh = inhibitors of human PAFAH1B3. inhibition, % at 3.39 µM. hit rate 0.28% among 340,000. recombinant PAFAH1B3, FP-rhodamine probe, fluorescence polarization. AID 492972. Q15102;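 active = inhibition above the screen-wide average of all tested compounds plus 3 SD, cut at about 25% in these data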
Target sequence (Q15102 whole entry, looked up): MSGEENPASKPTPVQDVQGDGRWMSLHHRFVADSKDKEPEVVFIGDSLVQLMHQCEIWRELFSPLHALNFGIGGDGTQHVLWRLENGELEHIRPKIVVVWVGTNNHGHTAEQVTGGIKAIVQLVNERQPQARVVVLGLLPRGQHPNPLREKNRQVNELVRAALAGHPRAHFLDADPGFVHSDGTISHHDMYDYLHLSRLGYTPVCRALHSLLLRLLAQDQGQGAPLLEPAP
PAFAH1B2 inh = blocks human PAF acetylhydrolase 1b catalytic subunit 2 | P68402 | recombinant PAFAH1B2, FP-rhodamine activity probe, fluorescence polarization | inhibition, % at 3.39 µM | hit rate 1.2% among 340,000 | AID 492953;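 active = inhibition above the mean of all tested compounds plus 3 SD, cut at about 24% in these data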
Target sequence (P68402 whole entry, looked up): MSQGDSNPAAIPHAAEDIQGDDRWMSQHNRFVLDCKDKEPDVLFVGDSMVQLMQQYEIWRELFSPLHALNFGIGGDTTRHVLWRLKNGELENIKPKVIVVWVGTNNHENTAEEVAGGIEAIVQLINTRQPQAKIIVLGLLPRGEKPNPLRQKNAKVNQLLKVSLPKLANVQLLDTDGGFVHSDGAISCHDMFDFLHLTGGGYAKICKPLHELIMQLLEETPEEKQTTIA
PAFAH1B3 conf FP = confirmation of human PAFAH1B3 inhibitors; recombinant PAFAH1B3, FP-Rh activity-based probe, fluorescence polarization; hit rate 30% among 390; shares compounds with PAFAH1B3 FP inh; AID 493032; inhibition, % at 3.39 µM;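 active = average inhibition over triplicate runs above the hit cutoff set in the earlier primary screen, cut at about 25% in these data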
A number is an active result; n = inactive; x = not tested or not shown. In the library only some 3.5% were active in any assay of this set; here they are far more common.

SMILES	Apaf-1 inh	pPAFAH FP inh	PAFAH2 FP inh	PREPL inh	PAFAH1B3 FP inh	PAFAH1B2 inh	PAFAH1B3 conf FP
Cc1ccc(/C=C2/C(=O)c3ccc(C(=O)O)cc3C2=O)o1	x	x	n	x	25.8	n	n
CC(=O)N(/N=C1\Sc2ccccc2C1=O)c1ccccc1	x	x	n	x	43.6	n	61.8
O=C1/C(=N\S(=O)(=O)c2cccs2)C([n+]2ccccc2)=C([O-])c2ccccc21	n	n	n	n	48.6	n	35.0
C/C(=N\NC(=S)Nc1ccc(F)cc1)C1CC1	n	n	n	n	26.5	n	n
CC(=O)N(C)C1=C(N2CCOCC2)C(=O)c2ccccc2C1=O	64.8	n	n	n	30.6	n	n
O=S(=O)(NCc1cc(-c2ccccc2Cl)no1)c1ccc(Cl)cc1	n	n	n	n	n	n	x
[O-][n+]1onc2c1CCc1nnc(-c3ccccc3)cc1-2	n	n	n	n	77.7	n	84.1
O=c1cc(Nc2cccc(Br)c2)[nH]c(=O)[nH]1	n	n	x	n	x	x	x
CCCCc1cc(=O)oc2c(CN3CCCC3)c(O)ccc12	n	n	n	n	n	n	x
N#Cc1c(NC(=O)/C=C/C(=O)O)sc2c1CCN(Cc1ccccc1)C2	n	n	n	n	n	n	x
CCCOc1cc(N(CC)CC)ccc1/C=C(/C#N)c1nc2ccc(C)cc2[nH]1	n	n	n	n	n	n	x
O=C1NC(c2ccccc2)C(c2ccccc2)N1 (centres undefined)	x	x	n	x	50.5	n	39.5
Clc1ccc(OCc2nn3c(-c4ccccc4)nnc3s2)c(Cl)c1	n	n	n	n	n	n	x
CCOC(=O)c1c(C)[nH]c(C(=O)COC(=O)C2(C)CC2(Cl)Cl)c1C (centres undefined)	n	n	n	n	n	n	x
C=CC(=O)Nc1sc2c(c1C(N)=O)CCCC2	n	n	n	n	31.6	n	29.7
O=C1Nc2c(Cl)cc(Cl)cc2C1=O	x	x	n	x	43.3	n	n
COc1ccc(C[C@H](N)C(=O)N[C@H]2[C@@H](O)[C@H](n3cnc4c(N(C)C)ncnc43)O[C@@H]2CO)cc1	n	n	n	n	n	n	x
COCCNC(=S)Nc1ccc2nsnc2c1	n	n	n	n	69.1	n	n
Cc1ccc(C(=O)Oc2ccccc2N2CCOCC2)cc1	n	n	n	n	n	n	x
CC1(C)C(=O)OC(c2cccn2-c2ccc([N+](=O)[O-])cc2)C2(CCCCC2)C1=O (centres undefined)	n	n	n	n	48.2	n	n
COc1ccc(CC(=O)Nc2cccc(S(=O)(=O)N3CCCCC3)c2)cc1	n	n	n	n	n	n	x
Cc1ccnc(NS(=O)(=O)c2ccc(NC(=O)C34CC5CC(CC(C5)C3)C4)cc2)n1	n	n	n	n	n	n	x
O=C(O)c1cccc2cc(-c3ccccc3)oc(=O)c12	n	n	n	n	n	n	x
COc1ccccc1C(=O)NC(=O)COC(=O)c1ccc(Br)o1	n	x	n	x	n	n	x
O=c1[nH]c(Nc2ccccc2)cc2cc(Br)ccc12	97.9	n	n	n	61.0	n	n
SMILES	Apaf-1 inh	pPAFAH FP inh	PAFAH2 FP inh	PREPL inh	PAFAH1B3 FP inh	PAFAH1B2 inh	PAFAH1B3 conf FP
CC(=O)c1cccc(S(=O)(=O)N2CCC(C(=O)O)(c3ccccc3)CC2)c1	n	n	n	n	n	n	x
CC1(C)CC(=O)C2=C(C1)c1c(ccc3ccccc13)NC2c1ccc(C(=O)O)cc1 (centres undefined)	n	n	n	n	n	n	x
CCOC(=O)c1sc(NC(=O)Nc2ccccc2)cc1C	n	n	n	n	26.6	n	n
O=[N+]([O-])c1cccc(CN2CCCCCC2)c1	n	n	n	n	n	n	x
COc1cc(OC)c2cc(C(=O)N/N=C/c3ccccc3O)[nH]c2c1	n	n	n	n	28.9	n	n
COC(=O)c1ccc(NC(=O)CSCc2ccccc2C)cc1	n	n	n	n	n	n	x
O=C1c2ccccc2C(=O)c2c1ccc(O)c2O	x	x	n	x	30.0	n	n
COc1cccc(/C=N/NC(=O)c2ccc([N+](=O)[O-])cc2Cl)c1O	n	n	n	n	27.3	n	n
